Measurements as given in ChEMBL document CHEMBL3425427, “Pyrido[4,3-e][1,2,4]triazolo[4,3-a]pyrazines as Selective, Brain Penetrant Phosphodiesterase 2 (PDE2) Inhibitors” (ACS Med Chem Lett, 2015).
Converted amounts (≈) assume the structure as drawn. The source made the active and inactive calls. No cut-off for these calls is given here.

How the values were obtained:
Rattus norvegicus [1] = assay: In vivo PDE2 occupancy in Wistar rat assessed as inhibition of specific binding of [3H]-4-((1-(5-butoxypyridin-3-yl)-4-methyl-[1,2,4]triazolo[4,3-a]quinoxalin-8-yl)methyl)morpholine radiotracer up to 10 mg/kg, po and pre-treated with 2.5 mg/kg, sc PDE10 inhibitor MP10; format: functional, organism-based
[2] = Drug metabolism in rat liver microsomes at 1 uM incubated for 15 mins at 37 degC; format: ADME; conditions: read-out: Drug metabolism
Method in brief: (§1)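 Compound at 1 μM incubated 15 min at 37 °C with human or rat liver microsomes; read-out is percent metabolized.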

[3] = Drug metabolism in human liver microsomes at 1 uM incubated for 15 mins at 37 degC; format: ADME; conditions: read-out: Drug metabolism; method in brief: as §1
[4] = Ratio of drug level in brain to plasma of Sprague-Dawley rat at 10 mg/kg, sc after 1 hr; format: ADME, organism-based; design: dose 10 mg/kg, route subcutaneous; conditions: read-out: BPR
Method in brief: (§2)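 Fed male Sprague-Dawley rats, n = 2 per time point, given 10 mg/kg s.c. in 20% HPβCD at pH 3.5−4. Brain and plasma levels taken 1 h after dosing; brain-to-plasma ratio computed from these.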

[5] = Unbound fraction in Sprague-Dawley rat brain homogenates at 10 mg/kg, sc after 5 hrs at 37 degC by rapid equilibrium dialysis; format: ADME, organism-based; design: dose 10 mg/kg, route subcutaneous; conditions: brain homogenate
Method in brief: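 Unbound fraction measured in rat brain homogenate by rapid equilibrium dialysis, 5 h incubation at 37 °C.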

Rattus norvegicus [6] = assay: In vivo PDE2 occupancy in Wistar rat assessed as inhibition of specific binding of [3H]-4-((1-(5-butoxypyridin-3-yl)-4-methyl-[1,2,4]triazolo[4,3-a]quinoxalin-8-yl)methyl)morpholine radiotracer and pre-treated with 2.5 mg/kg, sc PDE10 inhibitor MP10; format: functional; conditions: route subcutaneous
[7] = Drug level in Sprague-Dawley rat brain homogenates at 10 mg/kg, sc after 1 hr; format: ADME, organism-based; design: dose 10 mg/kg, route subcutaneous; conditions: read-out: Drug uptake; method in brief: as §2
[8] = molecular target: T1, cAMP and cAMP-inhibited cGMP 3',5'-cyclic phosphodiesterase 10A (Rattus norvegicus, UniProt Q9QYJ6); assay: Inhibition of 6-His-tagged rat recombinant PDE10A expressed in Sf9 cells using [3H]cAMP incubated for 60 mins by scintillation proximity assay
T1 sequence (Q9QYJ6 whole entry): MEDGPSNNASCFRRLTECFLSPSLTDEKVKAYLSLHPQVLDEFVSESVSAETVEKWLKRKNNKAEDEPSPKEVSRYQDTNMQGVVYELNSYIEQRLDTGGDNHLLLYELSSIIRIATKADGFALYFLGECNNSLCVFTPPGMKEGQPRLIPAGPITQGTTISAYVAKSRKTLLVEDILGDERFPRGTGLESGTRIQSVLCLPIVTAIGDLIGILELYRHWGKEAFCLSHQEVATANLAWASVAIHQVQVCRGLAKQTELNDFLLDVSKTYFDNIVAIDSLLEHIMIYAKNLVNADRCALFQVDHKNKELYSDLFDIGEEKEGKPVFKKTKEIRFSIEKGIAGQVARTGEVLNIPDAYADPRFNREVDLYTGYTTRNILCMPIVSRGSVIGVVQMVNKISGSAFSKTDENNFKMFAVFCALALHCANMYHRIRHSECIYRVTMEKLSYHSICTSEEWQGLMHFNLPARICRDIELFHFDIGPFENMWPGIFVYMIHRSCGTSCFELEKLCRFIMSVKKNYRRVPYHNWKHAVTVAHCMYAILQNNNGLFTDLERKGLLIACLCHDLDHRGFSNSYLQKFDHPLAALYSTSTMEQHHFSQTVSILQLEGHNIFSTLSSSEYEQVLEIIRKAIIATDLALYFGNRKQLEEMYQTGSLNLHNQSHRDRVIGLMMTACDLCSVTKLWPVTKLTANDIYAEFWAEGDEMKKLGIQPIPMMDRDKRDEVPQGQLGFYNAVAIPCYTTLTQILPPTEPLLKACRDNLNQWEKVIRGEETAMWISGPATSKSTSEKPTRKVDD

[9] = Dissociation constant, pKa of the compound; format: physicochemical
CYP2D6 = CYP2D6 (Homo sapiens, UniProt P10635); assay: Inhibition of CYP2D6 (unknown origin) at 5 uM; format: ADME
CYP2C19 = CYP2C19 (Homo sapiens, UniProt P33261); assay: Inhibition of CYP2C19 (unknown origin) at 5 uM; format: ADME
[10] = Volume of distribution at steady state in Sprague-Dawley rat at 2.5 mg/kg, iv; format: ADME, organism-based; design: dose 2.5 mg/kg, route intravenous; conditions: in vivo, read-out: Vdss
Method in brief: (§3)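 Male Sprague-Dawley rats, fed; n = 3 per time point. Dosed 2.5 mg/kg i.v. or 10 mg/kg p.o.; plasma PK parameters derived from both routes.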

CYP3A4 = CYP3A4 (Homo sapiens, UniProt P08684); assay: Inhibition of CYP3A4 (unknown origin) at 5 uM; format: ADME
[11] = Cmax in Sprague-Dawley rat at 10 mg/kg, po; format: ADME, organism-based; design: dose 10 mg/kg, route oral; conditions: in vivo; method in brief: as §3
[12] = molecular target: High affinity 3',5'-cyclic-AMP phosphodiesterase 7A (Homo sapiens, UniProt Q13946); assay: Inhibition of 6-His-tagged human recombinant PDE7A1 expressed in Sf9 cells by scintillation proximity assay
[13] = Tmax in Sprague-Dawley rat at 10 mg/kg, po; format: ADME, organism-based; design: dose 10 mg/kg, route oral; conditions: in vivo; method in brief: as §3
[14] = molecular target: cGMP-inhibited 3',5'-cyclic phosphodiesterase 3B (Homo sapiens, UniProt Q13370); assay: Inhibition of human PDE3B by scintillation proximity assay
[15] = Apparent volume of distribution in Sprague-Dawley rat at 2.5 mg/kg, iv; format: ADME, organism-based; design: dose 2.5 mg/kg, route intravenous; conditions: in vivo, read-out: Vz; method in brief: as §3
Phosphodiesterase 6 = assay: Inhibition of human PDE6AB by scintillation proximity assay; format: protein assay
[16] = AUC (0 to infinity) in Sprague-Dawley rat at 2.5 mg/kg, iv; format: ADME, organism-based; design: dose 2.5 mg/kg, route intravenous, time infinity; conditions: plasma
[17] = molecular target: High affinity cGMP-specific 3',5'-cyclic phosphodiesterase 9A (Homo sapiens, UniProt O76083); assay: Inhibition of 6-His-tagged human recombinant PDE9A1 expressed in Sf9 cells by scintillation proximity assay
[18] = molecular target: 3',5'-cyclic-AMP phosphodiesterase 4D (Homo sapiens, UniProt Q08499); assay: Inhibition of 6-His-tagged human recombinant PDE4D3 expressed in Sf9 cells by scintillation proximity assay
[19] = molecular target: Dual 3',5'-cyclic-AMP and -GMP phosphodiesterase 11A (Homo sapiens, UniProt Q9HCR9); assay: Inhibition of full length human PDE11A4 expressed in HEK cells by scintillation proximity assay; design: species or system HEK293
[20] = Oral bioavailability in Sprague-Dawley rat at 10 mg/kg; format: ADME, organism-based; conditions: in vivo; method in brief: as §3
[21] = Clearance in Sprague-Dawley rat at 2.5 mg/kg, iv; format: ADME, organism-based; design: dose 2.5 mg/kg, route intravenous; conditions: in vivo; method in brief: as §3
[22] = molecular target: Dual specificity calcium/calmodulin-dependent 3',5'-cyclic nucleotide phosphodiesterase 1A (Homo sapiens, UniProt P54750); assay: Inhibition of human PDE1A by scintillation proximity assay
[23] = AUC (0 to infinity) in Sprague-Dawley rat at 10 mg/kg, po; format: ADME, organism-based; design: time infinity, dose 10 mg/kg, route oral; conditions: plasma
[24] = molecular target: cGMP-specific 3',5'-cyclic phosphodiesterase (Homo sapiens, UniProt O76074); assay: Inhibition of 6-His-tagged human recombinant PDE5A3 expressed in Sf9 cells by scintillation proximity assay
[25] = Half life in Sprague-Dawley rat at 10 mg/kg, po; format: ADME, organism-based; design: dose 10 mg/kg, route oral; conditions: in vivo; method in brief: as §3
CYP1A2 = molecular target: T2, CYP1A2 (Homo sapiens, UniProt P05177); assay: Inhibition of CYP1A2 (unknown origin) at 5 uM; format: ADME
T2 sequence (P05177 whole entry): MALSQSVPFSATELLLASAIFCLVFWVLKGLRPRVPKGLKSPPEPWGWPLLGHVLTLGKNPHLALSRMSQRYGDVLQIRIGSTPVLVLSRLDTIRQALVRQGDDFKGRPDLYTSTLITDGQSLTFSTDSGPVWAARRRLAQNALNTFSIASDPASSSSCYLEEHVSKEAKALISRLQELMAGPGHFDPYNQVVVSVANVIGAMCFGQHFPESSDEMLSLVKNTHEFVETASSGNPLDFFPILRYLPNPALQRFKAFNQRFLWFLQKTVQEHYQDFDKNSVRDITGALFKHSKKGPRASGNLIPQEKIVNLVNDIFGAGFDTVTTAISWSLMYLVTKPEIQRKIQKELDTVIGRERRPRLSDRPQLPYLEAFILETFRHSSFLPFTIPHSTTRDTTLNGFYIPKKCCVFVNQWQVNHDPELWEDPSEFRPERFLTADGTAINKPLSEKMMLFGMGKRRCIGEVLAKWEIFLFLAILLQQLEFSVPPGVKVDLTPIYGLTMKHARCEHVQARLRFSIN

[26] = Drug formulatability in 20% HPbetaCD at pH >3.5 buffer; format: physicochemical; conditions: 20% HPbetaCD in buffer at pH >3.5; read-out: Activity
[27] = Dissociation constant, pKa of the compound at 25 degC by potentiometric titration method; format: physicochemical
Salmonella typhimurium = assay: Genotoxicity in Salmonella typhimurium at 125 ug/ml by AMES-2 test; format: toxicity, organism-based; conditions: salmonella enterica subsp. enterica serovar typhimurium
Method in brief: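 Colorimetric AMESII bacterial mutagenicity kit, adapted; compound tested at 125 μg/mL.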

[28] = Kinetic solubility in pH 7.4 buffer incubated for 4 hrs; format: physicochemical; conditions: read-out: Kinetic_solubility
[29] = Initial plasma concentration in Sprague-Dawley rat at 2.5 mg/kg, iv; format: ADME, organism-based; design: dose 2.5 mg/kg, route intravenous; method in brief: as §3
[30] = Solubility in pH 3.9 buffer with 20% HPbetaCD; format: physicochemical
[31] = Half life in Sprague-Dawley rat at 2.5 mg/kg, iv; format: ADME, organism-based; design: dose 2.5 mg/kg, route intravenous; conditions: in vivo; method in brief: as §3
[32] = Solubility in pH 7.4 buffer; format: physicochemical
Rattus norvegicus [33] = assay: In vivo PDE2 occupancy in Wistar rat assessed as inhibition of specific binding of [3H]-4-((1-(5-butoxypyridin-3-yl)-4-methyl-[1,2,4]triazolo[4,3-a]quinoxalin-8-yl)methyl)morpholine radiotracer and pre-treated with 2.5 mg/kg, sc PDE10 inhibitor MP10
CYP2C9 = CYP2C9 (Homo sapiens, UniProt P11712); assay: Inhibition of CYP2C9 (unknown origin) at 5 uM; format: ADME
CYP2C9, sequence (P11712 whole entry): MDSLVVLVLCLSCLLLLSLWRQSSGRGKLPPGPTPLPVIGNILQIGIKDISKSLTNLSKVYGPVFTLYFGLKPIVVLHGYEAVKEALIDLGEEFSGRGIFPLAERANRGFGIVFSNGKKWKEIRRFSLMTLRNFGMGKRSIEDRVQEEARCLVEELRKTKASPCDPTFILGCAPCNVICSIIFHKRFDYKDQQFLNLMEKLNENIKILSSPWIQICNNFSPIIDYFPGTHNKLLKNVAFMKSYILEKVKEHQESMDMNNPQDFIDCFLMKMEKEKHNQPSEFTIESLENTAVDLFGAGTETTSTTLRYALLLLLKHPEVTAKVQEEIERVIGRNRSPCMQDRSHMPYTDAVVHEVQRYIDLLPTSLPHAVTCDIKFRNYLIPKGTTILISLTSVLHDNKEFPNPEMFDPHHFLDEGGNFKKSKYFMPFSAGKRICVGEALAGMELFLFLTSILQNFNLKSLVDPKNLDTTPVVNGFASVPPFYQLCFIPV

Dual 3',5'-cyclic-AMP and -GMP phosphodiesterase 11A, sequence (Q9HCR9 whole entry): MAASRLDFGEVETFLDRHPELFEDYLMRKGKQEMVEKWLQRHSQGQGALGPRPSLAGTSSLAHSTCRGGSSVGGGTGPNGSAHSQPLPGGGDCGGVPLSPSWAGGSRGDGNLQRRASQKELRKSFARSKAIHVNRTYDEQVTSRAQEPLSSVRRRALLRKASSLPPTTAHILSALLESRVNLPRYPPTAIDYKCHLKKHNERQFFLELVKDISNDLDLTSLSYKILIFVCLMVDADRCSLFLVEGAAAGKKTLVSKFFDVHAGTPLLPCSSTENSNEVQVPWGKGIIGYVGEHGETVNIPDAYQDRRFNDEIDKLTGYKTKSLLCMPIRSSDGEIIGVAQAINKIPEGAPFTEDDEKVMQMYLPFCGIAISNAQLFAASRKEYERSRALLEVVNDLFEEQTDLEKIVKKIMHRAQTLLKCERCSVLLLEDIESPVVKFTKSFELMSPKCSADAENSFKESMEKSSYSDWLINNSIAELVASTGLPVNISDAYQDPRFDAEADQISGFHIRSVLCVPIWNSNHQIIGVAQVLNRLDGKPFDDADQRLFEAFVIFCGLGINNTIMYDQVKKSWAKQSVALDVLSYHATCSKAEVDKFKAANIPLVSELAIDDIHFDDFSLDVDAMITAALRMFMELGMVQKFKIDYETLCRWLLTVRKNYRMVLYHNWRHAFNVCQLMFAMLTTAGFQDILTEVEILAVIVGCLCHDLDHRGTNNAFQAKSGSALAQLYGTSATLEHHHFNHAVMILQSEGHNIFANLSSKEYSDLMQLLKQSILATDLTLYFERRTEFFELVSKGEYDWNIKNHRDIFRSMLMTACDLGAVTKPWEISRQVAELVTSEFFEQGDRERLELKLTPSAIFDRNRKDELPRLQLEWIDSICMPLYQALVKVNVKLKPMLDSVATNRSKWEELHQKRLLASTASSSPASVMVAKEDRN
High affinity 3',5'-cyclic-AMP phosphodiesterase 7A, sequence (Q13946 whole entry): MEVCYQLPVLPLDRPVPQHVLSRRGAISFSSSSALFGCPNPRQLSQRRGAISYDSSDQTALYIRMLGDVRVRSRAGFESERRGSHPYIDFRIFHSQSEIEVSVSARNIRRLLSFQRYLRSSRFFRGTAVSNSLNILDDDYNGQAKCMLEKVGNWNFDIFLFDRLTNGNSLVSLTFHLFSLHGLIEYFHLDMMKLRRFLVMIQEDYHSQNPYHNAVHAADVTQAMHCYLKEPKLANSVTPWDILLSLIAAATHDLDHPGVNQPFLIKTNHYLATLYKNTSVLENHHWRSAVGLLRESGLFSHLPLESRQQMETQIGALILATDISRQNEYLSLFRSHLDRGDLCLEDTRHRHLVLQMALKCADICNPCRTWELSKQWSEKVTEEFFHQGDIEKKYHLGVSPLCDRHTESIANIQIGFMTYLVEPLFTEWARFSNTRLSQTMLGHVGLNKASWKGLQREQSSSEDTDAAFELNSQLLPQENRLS
High affinity cGMP-specific 3',5'-cyclic phosphodiesterase 9A, sequence (O76083 whole entry): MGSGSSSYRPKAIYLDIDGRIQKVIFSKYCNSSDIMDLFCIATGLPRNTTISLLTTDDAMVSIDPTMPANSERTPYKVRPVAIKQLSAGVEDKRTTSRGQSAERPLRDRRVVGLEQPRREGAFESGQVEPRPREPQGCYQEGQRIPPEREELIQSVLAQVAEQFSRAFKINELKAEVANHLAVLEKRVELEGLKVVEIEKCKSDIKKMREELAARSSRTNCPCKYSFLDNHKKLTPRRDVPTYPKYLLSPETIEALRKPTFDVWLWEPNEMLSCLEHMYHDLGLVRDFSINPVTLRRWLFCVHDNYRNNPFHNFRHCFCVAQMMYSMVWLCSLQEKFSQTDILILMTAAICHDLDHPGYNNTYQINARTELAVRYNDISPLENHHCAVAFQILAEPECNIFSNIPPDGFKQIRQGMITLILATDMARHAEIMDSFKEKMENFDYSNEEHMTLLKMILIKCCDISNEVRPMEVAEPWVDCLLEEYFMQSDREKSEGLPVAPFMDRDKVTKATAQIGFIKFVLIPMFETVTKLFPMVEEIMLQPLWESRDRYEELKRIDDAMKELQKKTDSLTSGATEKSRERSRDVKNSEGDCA
cGMP-inhibited 3',5'-cyclic phosphodiesterase 3B, sequence (Q13370 whole entry): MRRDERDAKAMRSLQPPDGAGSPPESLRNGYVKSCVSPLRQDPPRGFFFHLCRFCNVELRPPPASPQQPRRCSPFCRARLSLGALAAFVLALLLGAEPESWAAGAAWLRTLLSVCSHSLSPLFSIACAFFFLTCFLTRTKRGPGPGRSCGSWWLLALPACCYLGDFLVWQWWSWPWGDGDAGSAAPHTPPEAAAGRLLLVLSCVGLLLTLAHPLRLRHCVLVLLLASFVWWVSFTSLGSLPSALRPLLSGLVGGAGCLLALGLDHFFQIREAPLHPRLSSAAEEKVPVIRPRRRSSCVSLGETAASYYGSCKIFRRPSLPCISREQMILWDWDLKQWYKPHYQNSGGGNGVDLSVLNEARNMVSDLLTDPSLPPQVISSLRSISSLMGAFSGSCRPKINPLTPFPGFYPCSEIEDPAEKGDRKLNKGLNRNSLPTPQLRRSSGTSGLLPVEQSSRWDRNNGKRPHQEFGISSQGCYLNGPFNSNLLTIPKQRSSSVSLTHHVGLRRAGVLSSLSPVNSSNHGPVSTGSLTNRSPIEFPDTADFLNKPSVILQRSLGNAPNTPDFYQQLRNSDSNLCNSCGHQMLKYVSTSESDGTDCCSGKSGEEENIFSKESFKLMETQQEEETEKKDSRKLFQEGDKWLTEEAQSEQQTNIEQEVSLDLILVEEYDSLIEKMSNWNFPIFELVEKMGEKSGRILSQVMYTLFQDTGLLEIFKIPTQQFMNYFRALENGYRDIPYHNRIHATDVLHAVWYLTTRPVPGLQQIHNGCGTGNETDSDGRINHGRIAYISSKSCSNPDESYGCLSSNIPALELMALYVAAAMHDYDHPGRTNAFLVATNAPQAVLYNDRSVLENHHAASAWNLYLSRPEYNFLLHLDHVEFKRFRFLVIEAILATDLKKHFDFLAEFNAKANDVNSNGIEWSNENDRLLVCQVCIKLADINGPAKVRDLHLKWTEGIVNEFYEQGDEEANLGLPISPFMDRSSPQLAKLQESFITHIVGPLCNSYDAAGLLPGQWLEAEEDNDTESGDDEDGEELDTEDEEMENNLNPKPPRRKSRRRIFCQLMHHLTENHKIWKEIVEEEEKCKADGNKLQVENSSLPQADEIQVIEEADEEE
CYP2C19, sequence (P33261 whole entry): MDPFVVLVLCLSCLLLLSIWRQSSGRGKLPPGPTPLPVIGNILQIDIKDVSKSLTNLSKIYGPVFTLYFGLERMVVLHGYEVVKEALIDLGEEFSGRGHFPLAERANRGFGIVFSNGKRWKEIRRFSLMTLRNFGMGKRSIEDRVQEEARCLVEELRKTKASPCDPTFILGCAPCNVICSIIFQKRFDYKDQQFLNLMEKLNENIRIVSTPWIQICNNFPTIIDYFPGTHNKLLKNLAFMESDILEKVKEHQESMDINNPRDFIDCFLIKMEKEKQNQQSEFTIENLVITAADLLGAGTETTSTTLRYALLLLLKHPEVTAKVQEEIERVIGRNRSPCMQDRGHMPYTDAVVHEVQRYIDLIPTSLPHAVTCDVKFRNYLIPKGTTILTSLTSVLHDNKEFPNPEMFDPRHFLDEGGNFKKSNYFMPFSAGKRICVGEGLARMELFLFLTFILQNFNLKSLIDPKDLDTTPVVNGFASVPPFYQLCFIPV
Dual specificity calcium/calmodulin-dependent 3',5'-cyclic nucleotide phosphodiesterase 1A, sequence (P54750 whole entry): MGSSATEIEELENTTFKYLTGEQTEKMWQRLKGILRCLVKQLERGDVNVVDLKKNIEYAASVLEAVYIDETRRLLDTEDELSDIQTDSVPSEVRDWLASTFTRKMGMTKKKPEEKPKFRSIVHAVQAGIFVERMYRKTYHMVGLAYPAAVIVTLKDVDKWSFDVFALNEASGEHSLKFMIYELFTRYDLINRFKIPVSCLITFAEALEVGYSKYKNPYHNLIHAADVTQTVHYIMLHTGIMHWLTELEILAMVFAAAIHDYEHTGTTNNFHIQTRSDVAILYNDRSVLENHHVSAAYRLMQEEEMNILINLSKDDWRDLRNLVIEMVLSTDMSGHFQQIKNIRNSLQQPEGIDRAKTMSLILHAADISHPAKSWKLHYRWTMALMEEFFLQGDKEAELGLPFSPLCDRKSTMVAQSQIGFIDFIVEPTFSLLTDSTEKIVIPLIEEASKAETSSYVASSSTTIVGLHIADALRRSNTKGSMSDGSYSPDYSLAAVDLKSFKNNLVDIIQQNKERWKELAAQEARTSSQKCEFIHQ

Compound: Cc1nc2ccncc2n2c(-c3cc(COCC(F)(F)F)ccc3Cl)nnc12
- Activity (Rattus norvegicus [1]): inactive
- metabolised at 0.25 h, 1 µM [2]: 77%
- metabolised at 0.25 h, 1 µM [3]: 12%
- Kp at 1 h [4]: 1.1
- fraction unbound at 5 h [5]: 0.1
- ED50 (Rattus norvegicus [6]): 3.6 mg/kg
- concentration at 1 h [7]: 370 ng/g

Compound: CCCOCc1ccc(Cl)c(-c2nnc3c(C)nc4ccncc4n23)c1
- metabolised at 0.25 h, 1 µM [2]: 98%
- metabolised at 0.25 h, 1 µM [3]: 78%
- Kp at 1 h [4]: 0.98
- fraction unbound at 5 h [5]: 0.1
- IC50 [8]: 3.89 µM
- concentration at 1 h [7]: 895 ng/g

Compound: Cc1nc2cccnc2n2c(-c3ccccc3Cl)nnc12
- pKa [9]: 1

Compound: Cc1nc2ccncc2n2c(-c3ccccc3Cl)nnc12
- inhibition at 5 µM (CYP2D6): < 50%
- inhibition at 5 µM (CYP2C19): < 50%
- Vd [10]: 1.02 L/kg
- inhibition at 5 µM (CYP3A4): < 50%
- Cmax [11]: 997 ng/mL
- IC50 [12]: > 10 µM
- Tmax [13]: 1.17 h
- IC50 [14]: > 10 µM
- Vd [15]: 1.61 L/kg
- IC50 (Phosphodiesterase 6): > 10 µM
- AUC(0-inf) [16]: 1040 ng·h/mL
- metabolised at 0.25 h, 1 µM [2]: 13%
- IC50 [17]: > 10 µM
- IC50 [18]: 5.89 µM
- metabolised at 0.25 h, 1 µM [3]: 7%
- IC50 [19]: 6.92 µM
- Kp at 1 h [4]: 0.65
- fraction unbound at 5 h [5]: > 0.3
- bioavailability [20]: 100%
- clearance [21]: 38.7 mL/min/kg
- IC50 [22]: > 10 µM
- AUC(0-inf) [23]: 4230 ng·h/mL
- IC50 [24]: > 10 µM
- half-life [25]: 2.36 h
- pKa [9]: 2.7
- inhibition at 5 µM (CYP1A2): < 50%
- solubility [26]: 4000 µg/mL (≈ 13.5 mM)
- pKa [27]: 2.7
- Activity (Salmonella typhimurium): Non-toxic
- solubility kinetic at 4 h [28]: > 1000 µM
- C0 [29]: 3020 ng/mL
- concentration at 1 h [7]: 2730 ng/g
- solubility [30]: 4000 µg/mL (≈ 13.5 mM)
- half-life [31]: 0.47 h
- solubility [32]: > 1000 µM
- ED50 (Rattus norvegicus [33]): 21 mg/kg
- inhibition at 5 µM (CYP2C9): < 50%

Compound: CCCCOc1ccc(Cl)c(-c2nnc3c(C)nc4ccncc4n23)c1
- metabolised at 0.25 h, 1 µM [2]: 98%
- metabolised at 0.25 h, 1 µM [3]: 34%
- Kp at 1 h [4]: 0.69
- fraction unbound at 5 h [5]: 0.026
- concentration at 1 h [7]: 807 ng/g
